Blank lines part the entries; values can stand above or below the compound they belong to. The source made the active and inactive calls. The calls are words filed in the database; no cut-off is given here.
How the values were obtained:
[1] = biological target: cAMP and cAMP-inhibited cGMP 3',5'-cyclic phosphodiesterase 10A (Homo sapiens, UniProt Q9Y233); assay: Inhibition of recombinant human PDE10A using [3H]cAMP as substrate by scintillation proximity assay
Summary of the method: (§1)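 Scintillation proximity assay with [³H]cAMP as substrate, measuring hydrolysis of cAMP to AMP by recombinant human PDEs 1–11. Ki values are means of at least two experiments.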

[2] = biological target: T1, Phosphodiesterase 6 (Homo sapiens) (UniProt Q13956+P18545+P35913+O43924+P16499+P51160); assay: Inhibition of recombinant human PDE6 using [3H]cAMP as substrate at 1 uM by scintillation proximity assay; type: protein assay
Rattus norvegicus [3] = assay: Antipsychotic activity in CD rat assessed as inhibition of MK-801-induced hyperactivity at 10 mg/kg, po relative to control; type: functional, organism-based; design: dose 10 mg/kg
Summary of the method: (§2)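 Male CD rats habituated to locomotor activity chambers 24 h before testing. On test day, MK-801 (0.3 mg/kg, sc) co-administered with PDE10 inhibitor (po), then rats placed in apparatus. Inhibition expressed as percent of activity in inhibitor + MK-801 group relative to vehicle + MK-801 group.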

Rattus norvegicus [4] = assay: Antipsychotic activity in CD rat assessed as inhibition of MK-801-induced hyperactivity at 30 mg/kg, po relative to control; type: functional, organism-based; design: dose 30 mg/kg; summary of the method: as §2
[5] = AUC (0 to 6 hrs) in rat at 10 mg/kg, po; type: ADME, organism-based; design: time < 6 hr, dose 10 mg/kg, route oral; conditions: plasma
Summary of the method: (§3)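 Rat cassette-accelerated rapid screen, 10 mg/kg oral. Plasma exposure measured over 0–6 h. Brain drug concentration taken at 6 h. Brain/plasma ratio is brain over plasma drug concentration at 6 h.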

[6] = Drug uptake in rat brain at 10 mg/kg, po after 6 hrs; type: ADME, organism-based; design: dose 10 mg/kg, route oral; conditions: read-out: Drug uptake; summary of the method: as §3
[7] = biological target: T1, Phosphodiesterase 6 (Homo sapiens); assay: Inhibition of recombinant human PDE6 using [3H]cAMP as substrate at 3.6 uM by scintillation proximity assay; type: protein assay
Phosphodiesterase 6 = assay: Inhibition of recombinant human PDE6 using [3H]cAMP as substrate by scintillation proximity assay; type: protein assay; summary of the method: as §1
[8] = Drug uptake in CD rat brain at 30 mg/kg, po after 1 hr; type: ADME, organism-based; design: dose 30 mg/kg, route oral; conditions: read-out: Drug uptake
Phosphodiesterase 3 = Phosphodiesterase 3 (Homo sapiens, UniProt Q14432+Q13370); assay: Inhibition of recombinant human PDE3 using [3H]cAMP as substrate by scintillation proximity assay; type: protein assay; summary of the method: as §1
[9] = biological target: 5-hydroxytryptamine receptor 1B (Homo sapiens) (UniProt P28222); assay: Inhibition of 5HT1b at 10 uM
Sequence of 5-hydroxytryptamine receptor 1B (Homo sapiens) (P28222 whole entry): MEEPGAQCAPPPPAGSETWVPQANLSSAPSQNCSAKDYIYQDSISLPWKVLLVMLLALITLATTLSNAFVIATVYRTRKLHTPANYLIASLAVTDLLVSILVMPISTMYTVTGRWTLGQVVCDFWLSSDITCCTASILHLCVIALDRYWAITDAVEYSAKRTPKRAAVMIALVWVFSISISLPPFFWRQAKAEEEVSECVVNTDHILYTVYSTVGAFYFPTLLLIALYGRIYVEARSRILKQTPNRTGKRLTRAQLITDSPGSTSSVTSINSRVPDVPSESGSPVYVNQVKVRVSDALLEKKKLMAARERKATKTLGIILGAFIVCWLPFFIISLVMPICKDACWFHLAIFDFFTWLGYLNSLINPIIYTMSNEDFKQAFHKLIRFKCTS

Phosphodiesterase 4 = Phosphodiesterase 4 (Homo sapiens, UniProt P27815+Q08499+Q07343+Q08493); assay: Inhibition of recombinant human PDE4 using [3H]cAMP as substrate by scintillation proximity assay; type: protein assay; summary of the method: as §1
[10] = Plasma protein binding in rat; type: ADME, cell-free; conditions: read-out: PPB (converted)
[11] = biological target: Dual 3',5'-cyclic-AMP and -GMP phosphodiesterase 11A (Homo sapiens, UniProt Q9HCR9); assay: Inhibition of recombinant human PDE11 using [3H]cAMP as substrate by scintillation proximity assay; summary of the method: as §1
Sequence of Dual 3',5'-cyclic-AMP and -GMP phosphodiesterase 11A (Q9HCR9 whole entry): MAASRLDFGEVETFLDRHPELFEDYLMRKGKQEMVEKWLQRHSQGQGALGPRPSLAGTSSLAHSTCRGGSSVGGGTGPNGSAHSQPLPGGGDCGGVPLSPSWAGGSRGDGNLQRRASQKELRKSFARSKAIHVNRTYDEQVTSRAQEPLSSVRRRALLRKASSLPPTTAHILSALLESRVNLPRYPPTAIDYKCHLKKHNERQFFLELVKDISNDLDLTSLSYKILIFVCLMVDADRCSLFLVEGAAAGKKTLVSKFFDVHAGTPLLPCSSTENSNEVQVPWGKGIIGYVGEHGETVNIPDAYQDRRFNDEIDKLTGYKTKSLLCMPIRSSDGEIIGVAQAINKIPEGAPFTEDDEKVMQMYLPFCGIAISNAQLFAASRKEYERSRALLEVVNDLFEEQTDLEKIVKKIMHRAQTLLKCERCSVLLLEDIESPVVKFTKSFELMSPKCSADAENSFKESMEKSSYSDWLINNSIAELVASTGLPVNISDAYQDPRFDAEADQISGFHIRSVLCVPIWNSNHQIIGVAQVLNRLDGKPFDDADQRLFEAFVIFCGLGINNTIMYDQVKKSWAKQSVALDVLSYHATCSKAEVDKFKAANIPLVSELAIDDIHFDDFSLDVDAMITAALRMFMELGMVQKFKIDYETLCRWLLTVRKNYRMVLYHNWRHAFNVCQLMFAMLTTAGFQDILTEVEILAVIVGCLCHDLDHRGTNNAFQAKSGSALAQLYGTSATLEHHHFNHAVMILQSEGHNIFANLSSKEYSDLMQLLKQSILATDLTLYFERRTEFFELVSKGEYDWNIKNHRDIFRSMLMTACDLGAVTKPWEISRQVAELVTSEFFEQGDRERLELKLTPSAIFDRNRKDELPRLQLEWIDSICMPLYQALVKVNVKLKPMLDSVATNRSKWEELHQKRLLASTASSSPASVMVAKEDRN

[12] = biological target: High affinity cGMP-specific 3',5'-cyclic phosphodiesterase 9A (Homo sapiens, UniProt O76083); assay: Inhibition of recombinant human PDE9 using [3H]cAMP as substrate by scintillation proximity assay; summary of the method: as §1
Sequence of High affinity cGMP-specific 3',5'-cyclic phosphodiesterase 9A (O76083 whole entry, canonical isoform): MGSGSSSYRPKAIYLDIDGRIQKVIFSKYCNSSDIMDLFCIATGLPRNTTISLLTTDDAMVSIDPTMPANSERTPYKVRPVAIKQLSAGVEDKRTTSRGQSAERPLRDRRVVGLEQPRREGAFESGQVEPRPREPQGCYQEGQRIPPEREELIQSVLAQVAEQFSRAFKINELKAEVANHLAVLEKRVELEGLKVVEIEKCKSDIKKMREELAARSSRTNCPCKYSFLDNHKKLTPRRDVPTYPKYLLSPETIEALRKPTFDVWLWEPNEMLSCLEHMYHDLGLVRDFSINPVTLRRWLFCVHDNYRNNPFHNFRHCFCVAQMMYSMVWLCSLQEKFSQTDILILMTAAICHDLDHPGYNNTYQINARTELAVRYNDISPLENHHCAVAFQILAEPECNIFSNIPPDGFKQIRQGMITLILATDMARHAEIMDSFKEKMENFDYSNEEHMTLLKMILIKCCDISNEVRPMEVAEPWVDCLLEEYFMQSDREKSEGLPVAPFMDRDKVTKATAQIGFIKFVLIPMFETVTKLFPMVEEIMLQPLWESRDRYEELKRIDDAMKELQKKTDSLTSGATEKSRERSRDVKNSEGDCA

[13] = biological target: Casein kinase I isoform delta (Homo sapiens, UniProt P48730); assay: Inhibition of CK1delta
Sequence of Casein kinase I isoform delta (P48730 whole entry, canonical isoform): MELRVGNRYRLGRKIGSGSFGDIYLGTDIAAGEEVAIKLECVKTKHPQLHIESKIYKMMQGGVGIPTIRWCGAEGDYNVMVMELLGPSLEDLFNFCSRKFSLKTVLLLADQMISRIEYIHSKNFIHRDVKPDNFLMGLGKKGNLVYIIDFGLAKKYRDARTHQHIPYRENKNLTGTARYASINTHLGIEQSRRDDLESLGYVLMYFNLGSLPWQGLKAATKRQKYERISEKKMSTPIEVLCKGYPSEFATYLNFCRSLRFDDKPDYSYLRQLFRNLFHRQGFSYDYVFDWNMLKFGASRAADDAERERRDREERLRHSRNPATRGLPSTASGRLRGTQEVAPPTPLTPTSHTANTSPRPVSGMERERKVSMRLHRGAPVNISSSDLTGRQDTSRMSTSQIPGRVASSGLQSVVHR

[14] = biological target: T2, 5-hydroxytryptamine receptor 3A (Homo sapiens) (UniProt P46098); assay: Inhibition of 5HT3 at 10 uM
T2 sequence (whole entry): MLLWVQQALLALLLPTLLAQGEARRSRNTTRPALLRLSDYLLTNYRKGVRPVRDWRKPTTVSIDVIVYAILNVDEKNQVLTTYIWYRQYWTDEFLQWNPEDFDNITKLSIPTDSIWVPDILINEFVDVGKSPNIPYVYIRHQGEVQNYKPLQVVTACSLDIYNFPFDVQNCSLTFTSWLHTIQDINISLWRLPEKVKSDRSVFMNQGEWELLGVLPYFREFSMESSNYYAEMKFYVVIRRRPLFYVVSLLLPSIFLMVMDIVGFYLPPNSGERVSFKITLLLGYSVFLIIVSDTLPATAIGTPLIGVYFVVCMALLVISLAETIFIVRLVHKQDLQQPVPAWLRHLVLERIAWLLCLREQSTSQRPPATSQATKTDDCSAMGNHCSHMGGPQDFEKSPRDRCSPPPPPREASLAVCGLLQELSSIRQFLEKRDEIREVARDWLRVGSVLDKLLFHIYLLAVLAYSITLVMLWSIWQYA

Phosphodiesterase 8 = Phosphodiesterase 8 (Homo sapiens, UniProt O95263+O60658); assay: Inhibition of recombinant human PDE8 using [3H]cAMP as substrate by scintillation proximity assay; type: protein assay; summary of the method: as §1
Phosphodiesterase 7 = Phosphodiesterase 7 (Homo sapiens, UniProt Q13946+Q9NP56); assay: Inhibition of recombinant human PDE7 using [3H]cAMP as substrate by scintillation proximity assay; type: protein assay; summary of the method: as §1
[15] = biological target: cGMP-dependent 3',5'-cyclic phosphodiesterase (Homo sapiens, UniProt O00408); assay: Inhibition of recombinant human PDE2 using [3H]cAMP as substrate by scintillation proximity assay; summary of the method: as §1
Sequence of cGMP-dependent 3',5'-cyclic phosphodiesterase (O00408 whole entry): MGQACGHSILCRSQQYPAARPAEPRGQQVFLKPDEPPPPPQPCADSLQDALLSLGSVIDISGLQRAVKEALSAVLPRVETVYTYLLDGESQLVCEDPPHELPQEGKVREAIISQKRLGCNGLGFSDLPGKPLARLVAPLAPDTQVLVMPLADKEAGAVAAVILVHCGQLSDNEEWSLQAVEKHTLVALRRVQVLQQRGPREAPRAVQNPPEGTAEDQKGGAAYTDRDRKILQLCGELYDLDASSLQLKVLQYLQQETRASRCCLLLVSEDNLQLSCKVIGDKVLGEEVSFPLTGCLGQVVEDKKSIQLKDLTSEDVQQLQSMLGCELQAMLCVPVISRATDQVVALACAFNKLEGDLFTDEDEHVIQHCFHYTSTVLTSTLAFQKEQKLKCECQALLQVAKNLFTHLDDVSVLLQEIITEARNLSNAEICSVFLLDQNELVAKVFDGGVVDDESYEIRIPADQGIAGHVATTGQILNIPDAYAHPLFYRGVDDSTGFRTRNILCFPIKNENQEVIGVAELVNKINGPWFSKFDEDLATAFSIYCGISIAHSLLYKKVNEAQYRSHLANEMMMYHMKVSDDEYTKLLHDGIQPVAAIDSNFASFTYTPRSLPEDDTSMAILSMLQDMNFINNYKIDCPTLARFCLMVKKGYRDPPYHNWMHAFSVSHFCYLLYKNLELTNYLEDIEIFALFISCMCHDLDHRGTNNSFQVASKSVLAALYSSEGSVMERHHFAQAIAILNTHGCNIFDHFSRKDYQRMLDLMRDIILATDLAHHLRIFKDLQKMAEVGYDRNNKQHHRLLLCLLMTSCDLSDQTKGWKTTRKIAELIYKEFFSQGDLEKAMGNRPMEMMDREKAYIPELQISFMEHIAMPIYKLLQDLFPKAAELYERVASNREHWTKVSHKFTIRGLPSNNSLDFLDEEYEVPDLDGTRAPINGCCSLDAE

Phosphodiesterase 1 = Phosphodiesterase 1 (Homo sapiens, UniProt P54750+Q01064+Q14123); assay: Inhibition of recombinant human PDE1 using [3H]cAMP as substrate by scintillation proximity assay; type: protein assay; summary of the method: as §1
[16] = biological target: cGMP-specific 3',5'-cyclic phosphodiesterase (Homo sapiens, UniProt O76074); assay: Inhibition of recombinant human PDE5A using [3H]cAMP as substrate by scintillation proximity assay; summary of the method: as §1
[17] = biological target: 5-hydroxytryptamine receptor 7 (Homo sapiens) (UniProt P34969); assay: Inhibition of 5HT7 at 10 uM
Sequence of 5-hydroxytryptamine receptor 7 (Homo sapiens) (P34969 whole entry): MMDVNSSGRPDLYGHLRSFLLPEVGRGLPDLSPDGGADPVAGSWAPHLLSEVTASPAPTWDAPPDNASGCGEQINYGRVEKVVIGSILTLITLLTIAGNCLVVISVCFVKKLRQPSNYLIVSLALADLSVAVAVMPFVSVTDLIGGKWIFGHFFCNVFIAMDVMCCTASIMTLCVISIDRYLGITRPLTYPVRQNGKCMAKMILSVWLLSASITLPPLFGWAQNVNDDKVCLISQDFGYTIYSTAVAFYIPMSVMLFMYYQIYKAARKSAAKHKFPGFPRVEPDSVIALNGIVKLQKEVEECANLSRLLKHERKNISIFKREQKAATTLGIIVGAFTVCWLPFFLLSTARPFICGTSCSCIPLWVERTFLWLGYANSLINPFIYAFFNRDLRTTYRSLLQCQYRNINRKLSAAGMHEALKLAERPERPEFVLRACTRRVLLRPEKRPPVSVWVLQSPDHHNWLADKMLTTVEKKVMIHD

[18] = Ratio of drug level in brain to plasma in rat at 10 mg/kg, po at 6 hrs; type: ADME, organism-based; design: dose 10 mg/kg, route oral; conditions: read-out: BPR; summary of the method: as §3

Sequence of cAMP and cAMP-inhibited cGMP 3',5'-cyclic phosphodiesterase 10A (Q9Y233 whole entry): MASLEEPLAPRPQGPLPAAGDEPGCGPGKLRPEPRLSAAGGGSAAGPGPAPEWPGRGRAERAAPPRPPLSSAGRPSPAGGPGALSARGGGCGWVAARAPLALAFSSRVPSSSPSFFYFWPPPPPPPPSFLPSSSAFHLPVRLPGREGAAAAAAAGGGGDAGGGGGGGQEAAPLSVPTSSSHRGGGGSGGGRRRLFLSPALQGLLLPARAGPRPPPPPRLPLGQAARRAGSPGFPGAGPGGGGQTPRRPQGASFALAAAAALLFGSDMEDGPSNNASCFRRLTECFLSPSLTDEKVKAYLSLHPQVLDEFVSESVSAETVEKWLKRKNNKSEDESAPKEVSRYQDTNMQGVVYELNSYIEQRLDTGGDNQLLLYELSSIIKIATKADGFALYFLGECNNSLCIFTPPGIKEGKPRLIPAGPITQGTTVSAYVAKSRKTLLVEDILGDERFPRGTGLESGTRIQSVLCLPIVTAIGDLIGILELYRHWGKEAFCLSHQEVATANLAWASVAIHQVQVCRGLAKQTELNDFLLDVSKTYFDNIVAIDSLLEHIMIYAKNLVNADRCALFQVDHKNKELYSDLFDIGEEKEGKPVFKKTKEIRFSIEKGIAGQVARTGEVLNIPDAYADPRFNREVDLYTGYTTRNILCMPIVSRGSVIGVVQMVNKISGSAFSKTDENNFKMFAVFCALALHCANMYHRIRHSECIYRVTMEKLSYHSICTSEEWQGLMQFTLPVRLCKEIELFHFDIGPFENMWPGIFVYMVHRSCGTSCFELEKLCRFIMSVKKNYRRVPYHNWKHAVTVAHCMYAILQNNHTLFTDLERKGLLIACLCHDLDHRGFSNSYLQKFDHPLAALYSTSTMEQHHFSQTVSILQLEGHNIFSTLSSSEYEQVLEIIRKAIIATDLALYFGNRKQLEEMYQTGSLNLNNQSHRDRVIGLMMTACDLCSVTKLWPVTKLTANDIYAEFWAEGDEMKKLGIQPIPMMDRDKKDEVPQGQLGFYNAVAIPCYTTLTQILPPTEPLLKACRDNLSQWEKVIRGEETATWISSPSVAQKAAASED

Compound: COc1cc(C)c2nc3[nH]nc(C)c3c(N3CCC(NC(N)=O)CC3)c2c1
concentration at 6 h [6]: < 10 ng/g
Ki [1]: 0.027 µM

Compound: COc1cc(C)c2nc3[nH]nc(C)c3c(NC3CCNCC3)c2c1
Ki [1]: 0.055 µM
inhibition [7]: 48%

Compound: Cc1n[nH]c2nc3ccccc3c(N3CCNCC3)c12
Ki [1]: 0.55 µM

Compound: COc1cc(C)c2nc3[nH]nc(C)c3c(N3CCNCC3)c2c1
Ki (Phosphodiesterase 6): >= 770 nM
Ki (Phosphodiesterase 3): >= 770 nM
inhibition [9]: 54%
Ki (Phosphodiesterase 4): >= 770 nM
fraction unbound [10]: 0.16
Ki [11]: ≥ 0.77 µM
Ki [12]: ≥ 0.77 µM
concentration at 6 h [6]: 123 ng/g
IC50 [13]: 0.32 µM
inhibition [14]: 54%
Ki (Phosphodiesterase 8): >= 770 nM
Ki (Phosphodiesterase 7): >= 770 nM
Ki [15]: ≥ 0.77 µM
Ki (Phosphodiesterase 1): >= 770 nM
Ki [16]: > 100 µM
inhibition [17]: 54%
Kp at 6 h [18]: 1.2
AUC(0-t) at 6 h [5]: 3.3 µM·h

Compound: COc1cc(C)c2nc3[nH]nc(C)c3c(NCCc3ccncc3)c2c1
Ki (Phosphodiesterase 6): 0.554 µM
Ki [1]: 0.07 µM

Compound: Cc1n[nH]c2nc3ccc(Cl)cc3c(N3CCNCC3)c12
Ki [1]: 0.419 µM

Compound: COc1cc(C)c2nc3[nH]nc(C)c3c(N3CCCCC3)c2c1
Ki [1]: 0.363 µM

Further lines, with some results ahead:

Ki [1]: 0.0005 µM
Compound: COc1cc(C)c2nc3[nH]nc(C)c3c(N3CCC(CN)CC3)c2c1

inhibition [2]: 30%
Ki [1]: 0.0031 µM
AUC(0-t) at 6 h [5]: 10.6 µM·h
Compound: COc1cc(C)c2nc3[nH]nc(C)c3c(OC3CCOCC3)c2c1
inhibition (Rattus norvegicus [3]): inactive
inhibition (Rattus norvegicus [4]): Active

Ki (Phosphodiesterase 6): 1.811 µM
Ki [1]: 0.006 µM
Compound: COc1cc(C)c2nc3[nH]nc(C)c3c(NCc3ccccn3)c2c1

Ki (Phosphodiesterase 6): 13.882 µM
Ki [1]: 0.005 µM
Compound: COc1cc(C)c2nc3[nH]nc(C)c3c(NCC3CNCCO3)c2c1 (stereo unspecified)

Ki (Phosphodiesterase 6): 0.211 µM
Ki [1]: 0.0006 µM
Compound: COc1cc(C)c2nc3[nH]nc(C)c3c(NCc3ccncc3)c2c1

concentration at 1 h [8]: 27 ng/g
concentration at 6 h [6]: < 10 ng/g
Ki [1]: 0.0033 µM
AUC(0-t) at 6 h [5]: 9.5 µM·h
Compound: COc1cc(C)c2nc3[nH]nc(C)c3c(N3CCN(C(N)=O)[C@@H](C)C3)c2c1
inhibition (Rattus norvegicus [4]): inactive

Ki [1]: 0.015 µM
Compound: COc1cc(C)c2nc3[nH]nc(C)c3c(N3CCCNCC3)c2c1

Ki [1]: 0.023 µM
Compound: COc1cc(C)c2nc3[nH]nc(C)c3c(N3CCOCC3)c2c1

From ChEMBL document CHEMBL1938329, “The discovery of potent, selective, and orally active pyrazoloquinolines as PDE10A inhibitors for the treatment of Schizophrenia” (Bioorg Med Chem Lett, 2012)
